Sampled rows, rich in hits. Any-hit rate of the full collection: about 2.7%.
GSTO1 counter: counter-screen for RBBP9 inhibitors: inhibitors of human GSTO1 | P78417 | recombinant GSTO1, activity-based probe fluorescence polarization | inhibition, % at 5.96 µM | 300,000 compounds, 1.1% hits | AID 1974;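 active = inhibition above the campaign mean inhibition plus 3 SD, cut at about 35% in these data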;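 also: 0% = GSTO1-1 with DMSO and 100% = wells lacking GSTO1-1 enzyme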
Target sequence (P78417 whole entry, looked up): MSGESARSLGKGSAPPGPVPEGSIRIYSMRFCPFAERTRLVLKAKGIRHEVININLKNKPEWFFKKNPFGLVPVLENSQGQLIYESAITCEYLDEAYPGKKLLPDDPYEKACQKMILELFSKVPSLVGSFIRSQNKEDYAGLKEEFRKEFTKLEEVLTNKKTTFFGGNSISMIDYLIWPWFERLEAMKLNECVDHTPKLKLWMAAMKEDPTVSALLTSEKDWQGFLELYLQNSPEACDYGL
PAD4 inh: inhibitors of human PAD4. Q9UM07. recombinant PAD4, RCA probe fluorescence polarization. inhibition, % at 6.36 µM. 330,000 compounds, 0.41% hits;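 active = percent inhibition above a cutoff equal to the mean of all tested compounds plus 3 SD, cut at about 15% in these data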;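 also: 0% = PAD4 with RCA probe and DMSO and 100% = probe without PAD4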
SIAE inh: blocks human sialic acid acetylesterase; Q9HAT2; SIAE FP-Rh probe binding, fluorescence polarization; inhibition, % at 9.66 µM; 370,000 compounds, 0.69% hits; AID 1053197;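 active = inhibition above a cutoff: mean of compounds within the control limits plus 3 SD of those, cut at about 17% in these data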;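 also: 0% = plate median of compound wells and 100% = probe without SIAE protein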
RBBP9 inhibitor: inhibitors of human serine hydrolase RBBP9; O75884; recombinant RBBP9, FP-Rh probe fluorescence polarization; inhibition, % at 7.94 µM; 220,000 compounds, 0.2% hits; AID 1515;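 active = inhibition above the campaign mean of all tested compounds plus 3 SD, cut at about 14% in these data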;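 also: plate controls were DMSO wells with RBBP9 for no effect and wells lacking RBBP9 protein for full effect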
Target sequence (O75884 whole entry, looked up): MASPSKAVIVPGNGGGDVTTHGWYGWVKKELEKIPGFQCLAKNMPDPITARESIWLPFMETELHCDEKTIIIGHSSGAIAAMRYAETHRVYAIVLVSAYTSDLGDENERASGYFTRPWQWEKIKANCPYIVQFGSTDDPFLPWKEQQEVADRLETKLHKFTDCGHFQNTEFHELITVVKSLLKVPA
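Test system: recombinant human RBBP9. Quantity: 2.5 µM RBBP9 dispensing solution, before mixing. Detection: FP readout at 525/598 nm. Reagent: Serine-hydrolase probe FP-Rh, 375 nM pre-mixing. Measure: % inhibition. Control set: DMSO-treated enzyme wells and wells lacking RBBP9. Buffer or medium: Tris-NaCl-Pluronic buffer, pH 8.0. Times: preincubation 30 min plus labeling 45 min at 25 °C.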
PRMT1 inh: blocks human protein arginine methyltransferase 1; recombinant PRMT1, activity-based probe fluorescence polarization; Q99873; inhibition, % at 2.79 µM; 370,000 compounds, 1.3% hits;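 active = inhibition above about 21% made by adding two undisclosed values, limit read from the data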
* hit, by the source's call; nt = no result given; ! = repeats disagree.

SMILES	GSTO1 counter	PAD4 inh	SIAE inh	RBBP9 inhibitor	PRMT1 inh
CCOC(=O)c1c(C)[nH]c(C)c1C(=O)COC(=O)c1ccc(OC)c(OC)c1	35.3*	-3.5	-2.4	-7.5	3.1
O=C(c1ccccc1)c1cc(Cl)ccc1N1C(=O)C=CC1=O	nt	nt	7.9	-2.2	90.6*
CCCOc1ccc(N2C(=O)CC(SCCN)C2=O)cc1 (centres undefined)	1.0	-2.5	5.3	-3.8	22.4*
Cc1cccc(C(=O)Nc2nnc(-c3ccco3)o2)c1	-28.3	-0.7	4.5	-6.4	-0.3
O=C(O)C1CSC(c2ccc3c(c2)OCO3)N1 (centres undefined)	-0.9	2.3	7.2	2.1	27.3*
COC(=O)C(NC(=O)c1ccccc1)=C1C=C(C)OC(C)=C1	1.9	-1.1	18.4*	-6.2	2.2
O=[N+]([O-])c1ccc(S(=O)(=O)c2ccccc2)nc1	3.3	4.4	-3.6	nt	28.9*
CCn1nc(NS(=O)(=O)c2ccccc2)c2cc3cccc(C)c3nc21	-5.1	4.6	0.4	-3.3	-3.7
O=C(Cc1ccc(-n2c(=O)c3ccccc3n(Cc3ccccc3F)c2=O)cc1)NCC1CCCO1 (centres undefined)	-0.6	-4.5	2.9	-1.1	0.5
O=C(O)c1ccccc1NS(=O)(=O)c1ccc(NNC(=S)Nc2ccc(OC(F)F)cc2)c([N+](=O)[O-])c1	nt	nt	7.7	-1.4	23.2*
O=C(COC(=O)C1CCN(S(=O)(=O)c2ccccc2)CC1)NCCc1ccccc1	nt	0.7	-1.2	nt	5.2
Cc1ncc(CO)c(/C=N/NC(=S)Nc2ccc(Cl)c(Cl)c2)c1O	-9.2	2.3	19.0*	-13.3	2.1
COc1cc2c(cc1NC(=S)Nc1cccc(C)c1)oc1ccccc12	36.3*	4.4	2.9	1.0	-0.8
Cc1ccc2cc3c(N)c(C(=O)N4CCOCC4)sc3nc2c1	-1.4	-0.9	-3.7	-3.4	6.0
O=c1c2ccccc2sn1-c1cc(S(=O)(=O)N2CCOCC2)ccc1N1CCOCC1	-1.1	6.9	-0.4	44.8*	88.4*
O=C(O)c1ccc(-c2nc3ccccc3s2)o1	2.6	-1.9	5.8	0.1	5.5
O=C(Cn1cc([N+](=O)[O-])cn1)NCCc1nc2ccccc2[nH]1	-4.3	2.2	-8.0	-6.0	4.5
CN(C)C1CN(Cc2cn(Cc3ccc(F)cc3)nn2)S(=O)(=O)C1 (centres undefined)	nt	nt	9.3	nt	-5.1
COc1ccc(C2C3=C(N=C4SCC(=O)N42)c2ccccc2CC3)cc1 (centres undefined)	-0.3	-1.1	3.6	-8.3	24.4*
O=C(O)c1cccc2c1C(=O)c1ccccc1-2	-0.4	4.3	-2.9	-4.0	-2.7
O=c1[nH]c(C2CCN(S(=O)(=O)c3ccc(C(F)(F)F)cc3)CC2)nc2c1nnn2Cc1cccc(F)c1	3.1	-2.6	-11.8	nt	0.7
S=C(Nc1ccc(Cl)cc1)N1CCN(C2CCCCC2)CC1	2.7	-2.5	-2.7	-0.4	-3.6
Brc1ccc(N/N=C(/N=Nc2nn[nH]n2)c2ccccc2)cc1	24.7	0.3	17.4*	2.2	2.3
COc1ccc(C(=O)CC(c2ccccc2)S(=O)(=O)c2ccc(C)cc2)cc1 (centres undefined)	0.8	-1.2	nt	-4.2	nt
S=C1SCN(Cc2cccnc2)CN1Cc1cccnc1	1.7	1.6	2.4	-7.3	2.8
SMILES	GSTO1 counter	PAD4 inh	SIAE inh	RBBP9 inhibitor	PRMT1 inh
CCOC(=O)c1[nH]c2ccc(Cl)cc2c1NC(=O)/C=C/c1ccc2c(c1)OCO2	-2.2	3.8	-0.9	-0.1	-1.9
O=C(NCCN1C(=O)C2C3C=CC(C3)C2C1=O)Nc1ccc(Br)cc1 (centres undefined)	3.8	0.6	-1.8	-7.6	2.5
N#Cc1nc(COc2ccccc2F)oc1NCCCn1ccnc1	36.1*	-0.3	-0.4	-8.4	-3.8
Cc1cc([N+](=O)[O-])cc2c1NC(=O)C2(O)N1CCCC(C)C1 (centres undefined)	37.0*	-0.3	-1.4	nt	-3.5
Cc1ccc(S(=O)(=O)N2CN(Cc3ccco3)c3nc4ccccc4nc32)cc1	11.2	16.2*	-4.0	-1.3	10.2
COc1ccccc1Nc1ccc(N)cc1	35.4*	-1.1	9.6	-1.3	0.3
O=C1N=C(N2CCOCC2)SC1=Cc1ccco1	nt	nt	1.6	nt	18.0
COc1ccc(C(C(=O)NC2CCCCC2)n2c(=O)c(-c3ccco3)nc3ccccc32)cc1 (centres undefined)	nt	nt	-3.6	nt	12.6
Cc1cc2c(SCc3ccccc3Cl)nc(N)nc2nc1C	nt	nt	-44.4	nt	23.8*
Cc1ccc(S(=O)(=O)NCCSc2nnnn2-c2cc(C)ccc2C)cc1	35.3*	-4.6	-13.0	-1.1	5.8
COc1ccc(-n2c(C)cc(C(=O)CCl)c2C)cc1	97.0*	1.9	6.5	-6.6	2.2

Screens (PubChem)
